The record followed here is ChEMBL document CHEMBL1129520 (J Med Chem, 1996).

Broadly, the Ki is a measure of affinity in units of concentration, obtained from inhibition or displacement. A high value points to weaker binding. What is called ED50 is the dose that gives a 50% effect, or the effect in half of the subjects.

The target in test [1] is T1, Histamine H3 receptor (Rattus norvegicus, UniProt Q9QYN8). Kind of test: Binding affinity towards Histamine H3 receptor on synaptosomes from rat cerebral cortex. The class given is subcellular, Brain. The method, boiled down:
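Rat cerebral cortex homogenized in ice-cold 50 mM Na2HPO4/KH2PO4, pH 7.5, then washed membranes after two differential centrifugations. Incubated 60 min at 25 °C with [3H]-(R)-α-methylhistamine and drugs at various concentrations. Stopped by ice-cold dilution, vacuum-filtered through glass-fibre filters, scintillation counted. Nonspecific binding defined with 3 µM thioperamide.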

Test [2] concerns the target T1, Histamine H3 receptor. Kind of test: (§1) In vitro antagonistic activity tested against Histamine H3 receptor on synaptosomes from rat cerebral cortex. The class given is functional, subcellular, Brain. The method in brief:
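Preloaded 30 min with L-[3H]histidine (0.4 µM) at 37 °C in modified Krebs-Ringer. Washed, resuspended in 2 mM K+ medium, then depolarized 2 min with 2 or 30 mM K+ (final). […] Stopped by rapid centrifugation; liquid scintillation. Ki by Cheng-Prusoff; mean ± SEM, ≥3 determinations.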

Test [3] has as its target Histamine H2 receptor (Cavia porcellus) (UniProt P47747). The experiment in a line: […] activity against histamine H2 receptor on guinea pig atrium. The class given is functional, tissue-based. The note with it: Cardiac atrium. The method, boiled down: (§2)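 Isolated, spontaneously beating guinea pig right atrium, standard functional H2 method. Each test run at least in triplicate.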

In test [4] the target is Histamine H1 receptor (Cavia porcellus) (UniProt P31389). Kind of test: […] activity against histamine H1 receptor on guinea pig ileum. The class given is functional, tissue-based. The method, boiled down: (§3)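 Isolated guinea pig ileum, standard functional H1 method. Each test run at least in triplicate.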
In test [5] the target is Histamine H3 receptor (Mus musculus) (UniProt P58406). The experiment in a line: In vivo antagonistic activity was tested against histamine H3 receptor after oral administration to mouse. The class given is functional, organism-based. The method in brief:
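Swiss mice dosed perorally. Read-out was the increase in brain Nτ-methylhistamine levels.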

For test [6], the target named is Histamine H2 receptor (Cavia porcellus) (UniProt P47747). Kind of test: […] activity tested against histamine H2 receptor on guinea pig atrium. The class given is functional, tissue-based. The conditions noted are these: Cardiac atrium. The method, boiled down:
as §2

For test [7], the target named is Histamine H1 receptor (Cavia porcellus) (UniProt P31389). The experiment in a line: […] activity tested against histamine H1 receptor on guinea pig ileum. The class given is functional, tissue-based. The method in brief: as §3
Test [8] deals with T1, Histamine H3 receptor. The description is as §1. The class given is functional, subcellular, Brain. The method, boiled down:
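Rat cerebral cortex synaptosomes preincubated 30 min at 37 °C with L-[3H]histidine (0.4 µM) in modified Krebs-Ringer, washed, resuspended in 2 mM K+ medium. […] Ki via Cheng-Prusoff; mean ± SEM, at least three determinations.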
This is another data set of the same source.

Test [9] deals with T1, Histamine H3 receptor. Kind of test: In vitro antagonistic activity against histamine H3 receptor on rat cerebral cortex. The class given is functional, tissue-based. The method, boiled down:
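Synaptosomes were preloaded 30 min with L-[3H]histidine (0.4 µM) at 37 °C in modified Krebs-Ringer, then washed and resuspended in 2 mM K+ medium. […] The reaction was stopped by centrifugation and read by scintillation. Ki by Cheng-Prusoff, mean ± SEM, n≥3.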

Histamine H3 receptor (Mus musculus), sequence (P58406 whole entry): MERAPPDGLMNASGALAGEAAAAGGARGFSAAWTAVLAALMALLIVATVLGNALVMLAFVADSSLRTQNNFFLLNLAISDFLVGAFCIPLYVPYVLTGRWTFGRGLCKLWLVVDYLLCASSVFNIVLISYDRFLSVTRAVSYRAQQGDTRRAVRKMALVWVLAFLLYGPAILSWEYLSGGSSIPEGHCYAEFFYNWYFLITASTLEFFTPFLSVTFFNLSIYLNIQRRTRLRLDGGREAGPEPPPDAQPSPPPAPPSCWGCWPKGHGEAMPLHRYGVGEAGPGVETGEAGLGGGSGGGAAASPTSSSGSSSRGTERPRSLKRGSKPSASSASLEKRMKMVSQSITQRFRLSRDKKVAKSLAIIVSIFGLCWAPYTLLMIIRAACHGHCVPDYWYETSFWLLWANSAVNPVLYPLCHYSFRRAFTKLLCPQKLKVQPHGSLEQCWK
Histamine H2 receptor (Cavia porcellus), sequence (P47747 whole entry): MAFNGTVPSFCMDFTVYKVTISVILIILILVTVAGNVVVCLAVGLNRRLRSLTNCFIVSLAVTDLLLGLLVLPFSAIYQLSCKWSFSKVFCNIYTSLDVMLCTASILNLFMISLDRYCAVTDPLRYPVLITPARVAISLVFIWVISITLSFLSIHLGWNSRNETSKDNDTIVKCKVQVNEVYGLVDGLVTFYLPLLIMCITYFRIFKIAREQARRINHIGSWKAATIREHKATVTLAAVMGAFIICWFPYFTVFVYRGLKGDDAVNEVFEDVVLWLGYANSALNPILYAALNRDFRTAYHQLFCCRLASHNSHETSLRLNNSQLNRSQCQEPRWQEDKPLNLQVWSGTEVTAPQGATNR
Histamine H1 receptor (Cavia porcellus), sequence (P31389 whole entry): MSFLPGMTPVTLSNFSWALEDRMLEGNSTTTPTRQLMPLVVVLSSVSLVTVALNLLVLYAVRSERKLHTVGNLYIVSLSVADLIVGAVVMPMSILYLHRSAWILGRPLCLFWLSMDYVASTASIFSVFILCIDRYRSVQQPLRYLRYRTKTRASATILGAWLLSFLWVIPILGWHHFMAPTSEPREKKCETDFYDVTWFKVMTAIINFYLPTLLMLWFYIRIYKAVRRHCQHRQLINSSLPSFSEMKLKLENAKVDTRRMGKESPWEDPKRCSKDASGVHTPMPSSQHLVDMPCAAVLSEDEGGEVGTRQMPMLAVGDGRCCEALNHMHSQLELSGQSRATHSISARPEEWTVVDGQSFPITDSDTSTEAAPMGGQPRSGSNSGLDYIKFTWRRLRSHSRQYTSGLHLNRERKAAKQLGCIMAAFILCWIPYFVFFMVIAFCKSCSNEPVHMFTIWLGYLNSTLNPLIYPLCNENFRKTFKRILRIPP
T1 sequence (Q9QYN8 whole entry): as the sequence (P58406 whole entry) above, with A15T, T286A, G290A, H387R, V389I counted along it

Consider `Cc1ccc(C(=O)OCCCc2cnc[nH]2)cc1I`, for which the Ki on Histamine H3 receptor [1] is 5.01 nM; on Histamine H3 receptor [2] it was 30 nM.
The like results for `O=C(Nc1cccc(I)c1)OCCCc1cnc[nH]1` were, in that order, 7.94 nM and 16 nM.
Take `Brc1ccc(COCCCc2c[nH]cn2)cc1`: the Kb is 12600 nM in test [3] and 1260 nM in [4]. Moreover, the Ki at Histamine H3 receptor [1] is 1.26 nM; on Histamine H3 receptor [2], 14 nM. In test [5], the ED50 was more than 10 mg/kg.
On to `O=C(CCCc1ccc(I)cc1)OCCCc1c[nH]cn1`, for which the -Log KB worked out at 4 in test [6] and 4.8 in [7].
On to `O=C(CCCc1ccc(I)cc1)OCCCc1cnc[nH]1`, for which the Ki was 31.6 nM at Histamine H3 receptor [1] and 41 nM at Histamine H3 receptor [2].
For the compound `Ic1ccc(OCCCc2cnc[nH]2)cc1`, the Ki is 3.16 nM on Histamine H3 receptor [1] and 22 nM on Histamine H3 receptor [2].
As to `Ic1ccc(OCCCc2c[nH]cn2)cc1`, the results for the -Log KB in [6] and in [7] were 5.2 and 6.2, respectively.
Taken in the same sequence, the figures for `O=C(Nc1cccc(I)c1)OCCCc1c[nH]cn1` were 5.3 and 5.1.
Take `O=C(Nc1ccccc1I)OCCCc1cnc[nH]1`: the Ki at Histamine H3 receptor [1] was 25.1 nM; on Histamine H3 receptor [2] it was 25 nM.
`O=C(Nc1ccc(I)cc1)OCCCc1cnc[nH]1`: the inhibition constant Ki at Histamine H3 receptor [1] is 7.94 nM; on Histamine H3 receptor [8], 10 nM; at Histamine H3 receptor [2], 11 nM.
Take `Ic1ccc(COCCCc2c[nH]cn2)cc1` [IODOPROXYFAN]: the results for the Ki at Histamine H3 receptor [1] and on Histamine H3 receptor [2] were 1 nM and 5 nM, respectively. This compound also registered an ED50 in [5] of more than 10 mg/kg. The -Log KB was 5.2 in test [6] and 5.8 in test [7].
As to `Ic1cccc(OCCCc2c[nH]cn2)c1`, the -Log KB was found to be 5.6 in test [6] and 6.2 in test [7].
In the case of `O=C(OCCCc1cnc[nH]1)c1ccccc1I`, the results for the Ki on Histamine H3 receptor [1] and at Histamine H3 receptor [2] were 20 nM and 39 nM, respectively.
The like results for `Ic1cccc(OCCCc2cnc[nH]2)c1` were, in that order, 2.51 nM and 17 nM.
On to `O=C(OCCCc1c[nH]cn1)c1cccc(I)c1`, for which the Ki is 3.98 nM on Histamine H3 receptor [1] and 25 nM at Histamine H3 receptor [2]. The -Log KB in test [6] turned out to be 3.8; in test [7], 4.8.
For `Nc1c(I)cc(C(=O)OCCCc2c[nH]cn2)cc1I`, the -Log KB in test [6] was found to be 4.6; in [7], 5.9.
With `S=C(NC1CCCCC1)N1CCC(c2cnc[nH]2)CC1` [THIOPERAMIDE], the Kb in [3] is more than 10000 nM. Besides, the Ki at Histamine H3 receptor [8] is 3.98 nM; on Histamine H3 receptor [9] it was 2 nM.
Regarding `OCCCc1c[nH]cn1`, the Ki on Histamine H3 receptor [1] was 631 nM; at Histamine H3 receptor [8], 398 nM. Besides, the ED50 in [5] is more than 10 mg/kg.
As for `Ic1ccc(CCCOCCCc2c[nH]cn2)cc1`, the values for the Ki at Histamine H3 receptor [1] and on Histamine H3 receptor [2] were 7.94 nM and 35 nM, respectively. Moreover, the values for the -Log KB in test [6] and in test [7] were 5.1 and 5.2, respectively.
On to `O=C(Cc1ccc(I)cc1)OCCCc1c[nH]cn1`, for which the results for the -Log KB in test [6] and in test [7] were 3.6 and 4.5, respectively.
As for `O=C(Cc1ccc(I)cc1)OCCCc1cnc[nH]1`, the values for the Ki on Histamine H3 receptor [1] and on Histamine H3 receptor [2] were 12.6 nM and 14 nM, respectively.
`O=C(NCc1ccc(I)cc1)OCCCc1c[nH]cn1`: the Ki on Histamine H3 receptor [1] is 12.6 nM; on Histamine H3 receptor [2], 12 nM. In addition, the -Log KB in test [6] turned out to be 4.5; in test [7], 5.1.
`COc1ccc(CCC(=O)OCCCc2c[nH]cn2)cc1I`: the -Log KB in [6] was 4.5; in [7], less than 4.
Turning to `Cc1[nH]cnc1CSCCNC(=N)NCCCc1c[nH]cn1` [IMPROMIDINE], the Kb in test [3] is 501 nM; in [4], more than 10000 nM. The compound further showed an inhibition constant Ki at Histamine H3 receptor [8] of 63.1 nM.
For the compound `Cc1ccc(C(=O)OCCCc2c[nH]cn2)cc1I`, the -Log KB in test [6] turned out to be 4.2; in test [7], 4.9.
Take `Ic1cccc(COCCCc2c[nH]cn2)c1`: the values for the Ki at Histamine H3 receptor [1] and on Histamine H3 receptor [2] were 1.26 nM and 7 nM, respectively. Besides, in test [5], the ED50 is more than 10 mg/kg. In addition, the -Log KB in test [6] and in test [7] was 5.8 each time.
With `COc1ccc(CCC(=O)OCCCc2cnc[nH]2)cc1I`, the Ki at Histamine H3 receptor [1] was 200 nM; at Histamine H3 receptor [2], 232 nM.
As for `O=C(Nc1ccccc1I)OCCCc1c[nH]cn1`, the -Log KB was determined as 4.6 in [6] and 4.8 in test [7].
The like results for `O=C(OCCCc1c[nH]cn1)c1ccc(I)cc1` were, in that order, 4.5 and 4.2.
As for `O=C(OCCCc1cnc[nH]1)c1ccc(I)cc1`, the Ki on Histamine H3 receptor [1] was 7.94 nM; at Histamine H3 receptor [2], 20 nM.
Turning to `O=C(CCc1ccc(I)cc1)OCCCc1c[nH]cn1`, the Ki on Histamine H3 receptor [1] was 79.4 nM; on Histamine H3 receptor [2], 47 nM. Further, the -Log KB in test [6] was 3.6; in test [7] it was 4.8.
`O=C(OCCCc1c[nH]cn1)c1ccccc1I`: the -Log KB is 4.6 in test [6] and 5.9 in test [7].
Take `O=C(Nc1ccc(I)cc1)OCCCc1c[nH]cn1`: the ED50 in test [5] was more than 10 mg/kg. Also, the values for the -Log KB in test [6] and in test [7] were 5.3 and 4.4, respectively.
As to `Nc1c(I)cc(C(=O)OCCCc2cnc[nH]2)cc1I`, the Ki was 31.6 nM at Histamine H3 receptor [1] and 146 nM on Histamine H3 receptor [2].
